Measured values published in ChEMBL document CHEMBL3286172, “Exploring the role of 2-chloro-6-fluoro substitution in 2-alkylthio-6-benzyl-5-alkylpyrimidin-4(3H)-ones: effects in HIV-1-infected cells and in HIV-1 reverse transcriptase enzymes” (J Med Chem, 2014).

Experiments:
[1] = test system: Human immunodeficiency virus 1; test: Fold resistance, ratio of EC50 for HIV-1 harboring NNTRI-resistant reverse transcriptase Y188L mutant infected in human MT4 cells to EC50 for wild type HIV-1 NL4-3 infected in human MT4 cells; assay type: functional
In short: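 HIV-1 NL4-3 (wt) or Y188L mutant infection of MT-4 cells across a range of drug concentrations. Viable cells were counted by MTT at day 5 post-infection. […] Fold resistance is mutant EC50 over wt EC50. Means of at least two experiments.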

[2] = test system: Human immunodeficiency virus 1; test: Fold resistance, ratio of ID50 for HIV-1 recombinant NNTRI-resistant reverse transcriptase L100I mutant to ID50 for wild type HIV-1 recombinant reverse transcriptase
In short: (§1)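 Recombinant wt or mutant HIV-1 RT, purified to >95%, at 2-4 nM. RNA-dependent DNA polymerase activity with 0.5 µg poly(rA)/oligo(dT)10:1 (0.3 µM 3'-OH ends), 10 µM [3H]-dTTP and 8% final DMSO. Incorporation was sampled at 2-min intervals. ID50 came from fitting to a fully non-competitive model. Ratio is ID50 mutant/ID50 wt. Means of at least three experiments.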

[3] = test system: Human immunodeficiency virus 1; test: Fold resistance, ratio of EC50 for HIV-1 harboring NNTRI-resistant reverse transcriptase Y181C mutant infected in human MT4 cells to EC50 for wild type HIV-1 NL4-3 infected in human MT4 cells; assay type: functional
In short: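 MT-4 cells infected with HIV-1 mutant (K103N or Y181C) or wild-type NL4-3, with drug present. […] Fold resistance is the mutant EC50 divided by the wild-type NL4-3 EC50. EC50 values are means of at least two experiments.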

[4] = test system: Human immunodeficiency virus 1; test: Fold resistance, ratio of ID50 for HIV-1 recombinant NNTRI-resistant reverse transcriptase Y181I mutant to ID50 for wild type HIV-1 recombinant reverse transcriptase
In short: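 RNA-dependent DNA polymerase activity with 0.5 µg poly(rA)/oligo(dT)10:1 (0.3 µM 3'-OH ends), 10 µM [3H]-dTTP and 8% final DMSO. Incorporation was sampled at 2-min intervals. ID50 came from fitting to a fully non-competitive model. Means of at least three experiments.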

[5] = test system: Human immunodeficiency virus 1; test: Fold resistance, ratio of EC50 for HIV-1 harboring NNTRI-resistant reverse transcriptase K103N mutant infected in human MT4 cells to EC50 for wild type HIV-1 NL4-3 infected in human MT4 cells; assay type: functional
[6] = Cytotoxicity against human MT4 cells assessed as induction of cell death by MTT method; assay type: cell-based
In short: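 Mock-infected MT-4 cells exposed to a range of drug concentrations. Viability read by MTT colorimetry at day 5. […] Top concentration was limited where compound precipitated in the culture medium. Means of at least two experiments.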

[7] = test system: Human immunodeficiency virus 1; test: Antiviral activity against HIV-1 harboring NNTRI-resistant reverse transcriptase K103N mutant infected in human MT4 cells assessed as inhibition of virus-induced cytopathic effect by MTT method; assay type: functional, organism-based; details: Human immunodeficiency virus 1, MT4
[8] = test system: Human immunodeficiency virus 1; test: Antiviral activity against HIV-1 harboring NNTRI-resistant reverse transcriptase Y188L mutant infected in human MT4 cells assessed as inhibition of virus-induced cytopathic effect by MTT method; assay type: functional, organism-based; details: Human immunodeficiency virus 1, MT4
In short: (§2)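 MT-4 lymphoid cells infected with HIV-1 carrying RT K103N, Y181C or Y188L, with a range of drug concentrations present. Viable cells counted by MTT colorimetric assay at day 5 post-infection. […] Highest concentration tested was limited by precipitation in culture medium. Means of at least two experiments.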

[9] = test system: Human immunodeficiency virus 1; test: Antiviral activity against wild type HIV-1 NL4-3 infected in human MT4 cells assessed as inhibition of virus-induced cytopathic effect by MTT method; assay type: functional, organism-based; details: Human immunodeficiency virus 1, NL4-3, MT4
In short: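 MT-4 lymphoid cells infected with wild-type HIV-1 NL4-3 while exposed to a range of drug concentrations. Viable cells counted by tetrazolium (MTT) colorimetry at day 5 post-infection. Means of at least two experiments.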

[10] = test system: Human immunodeficiency virus 1; test: Antiviral activity against HIV-1 harboring NNTRI-resistant reverse transcriptase Y181C mutant infected in human MT4 cells assessed as inhibition of virus-induced cytopathic effect by MTT method; assay type: functional, organism-based; details: Human immunodeficiency virus 1, MT4; in short: as §2
[11] = test system: Human immunodeficiency virus 1; test: Fold resistance, ratio of ID50 for HIV-1 recombinant NNTRI-resistant reverse transcriptase K103N mutant to ID50 for wild type HIV-1 recombinant reverse transcriptase; in short: as §1
[12] = Selectivity index, ratio of CC50 for human MT4 cells to EC50 for wild type HIV-1 NL4-3 infected in human MT4 cells; assay type: toxicity, cell-based; details: read-out: Ratio CC50/EC50
In short: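 Ratio of CC50 to EC50, both from MTT readings in MT-4 cells at day 5. CC50 was taken in mock-infected cells and EC50 in cells infected with wild-type NL4-3. Values are means of at least two experiments.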

[13] = test system: Human immunodeficiency virus type 1 reverse transcriptase (Human immunodeficiency virus 1), Q72547 [L100I]
[14] = target: Human immunodeficiency virus type 1 reverse transcriptase (Human immunodeficiency virus 1) (UniProt Q72547)
[15] = test system: Human immunodeficiency virus type 1 reverse transcriptase (Human immunodeficiency virus 1), Q72547 [Y181I]
[16] = test system: Human immunodeficiency virus type 1 reverse transcriptase (Human immunodeficiency virus 1), Q72547 [K103N]
[17] = test system: Human immunodeficiency virus 1; test: Ratio of efavirenz EC50 to compound EC50 for wild type HIV-1 NL4-3 infected in human MT4 cells; assay type: functional

What does the source list for `CC[C@@H](C)Sc1nc([C@H](C)c2c(F)cccc2Cl)cc(=O)[nH]1`?
Ratio EC50 [1]: 2859; Ratio [2]: 18; Ratio EC50 [3]: 1924; Ratio [4]: 3750; Ratio EC50 [5]: 610; CC50 [6]: > 31000 nM; EC50 [7]: 200 nM; EC50 [8]: 860 nM; EC50 [9]: 0.3 nM; EC50 [10]: 580 nM; Ratio [11]: 488; selectivity ratio [12]: > 103000

For `Cc1c(C(C)c2c(F)cccc2F)nc(SC2CCCC2)[nH]c1=O` (racemic), which Ratio [2] is on record?
The Ratio was 60.

And the “Ratio EC50” value [3]?
The value was 100.

What about the Ratio [4] of the same molecule?
Its Ratio is 180.

What about the “Ratio EC50” value [5] of the same molecule?
Its value is 230.

And the ID50 [13]?
The ID50 was 300 nM.

And the ID50 [14]?
Its ID50 is 5 nM.

What about the CC50 [6] of the same molecule?
The CC50 was greater than 3000 nM.

What about the ID50 [15] of the same molecule?
The ID50 was 900 nM.

And the ID50 [16]?
The ID50 was 30 nM.

What about the EC50 [8] of the same molecule?
Its EC50 is greater than 3000 nM.

What about the EC50 [10] of the same molecule?
Its EC50 is 100 nM.

And the Ratio [11]?
Its Ratio is 6.

And the selectivity ratio [12]?
Its selectivity ratio is greater than 3000.

Which “Ratio EC50” value [1] does the source give for `CCC(C)Sc1nc(C(C)c2c(F)cccc2Cl)cc(=O)[nH]1` (racemic) here?
The value was 7500.

What about the Ratio [2] of the same molecule?
The Ratio was 25.

And the “Ratio EC50” value [3]?
Its value is 3600.

What about the Ratio [4] of the same molecule?
The Ratio was 2640.

And the “Ratio EC50” value [5]?
The value was 1000.

And the CC50 [6]?
The CC50 was greater than 73000 nM.

What about the EC50 [7] of the same molecule?
The EC50 was 1000 nM.

And the EC50 [8]?
The EC50 was 7500 nM.

What about the EC50 [9] of the same molecule?
The EC50 was 1 nM.

And the EC50 [10]?
The EC50 was 3600 nM.

What about the Ratio [11] of the same molecule?
Its Ratio is 375.

What about the selectivity ratio [12] of the same molecule?
Its selectivity ratio is greater than 73000.

For `CCCSc1nc(C(C)c2c(F)cccc2Cl)c(C)c(=O)[nH]1` (racemic), which “Ratio EC50” value [3] is on record?
The value was 5200.

And the “Ratio EC50” value [5]?
Its value is 7000.

What about the ID50 [13] of the same molecule?
The ID50 was 90 nM.

What about the ID50 [14] of the same molecule?
Its ID50 is 0.9 nM.

What about the CC50 [6] of the same molecule?
The CC50 was greater than 1500 nM.

And the ID50 [16]?
Its ID50 is 1500 nM.

What about the EC50 [7] of the same molecule?
Its EC50 is 350 nM.

What about the EC50 [8] of the same molecule?
Its EC50 is greater than 1500 nM.

And the EC50 [9]?
Its EC50 is 0.05 nM.

And the Ratio EC50 [17]?
Its Ratio EC50 is 140.

What about the EC50 [10] of the same molecule?
Its EC50 is 260 nM.

What about the selectivity ratio [12] of the same molecule?
The selectivity ratio was greater than 30000.

What does the source list for `CCCCSc1nc(C(C)c2c(F)cccc2Cl)c(C)c(=O)[nH]1` (racemic)?
Ratio [2]: 52; Ratio EC50 [3]: 2067; Ratio [4]: 20000; Ratio EC50 [5]: 2200; ID50 [13]: 156 nM; ID50 [14]: 3 nM; CC50 [6]: > 1500 nM; ID50 [16]: 930 nM; EC50 [7]: 660 nM; EC50 [8]: > 1500 nM; EC50 [9]: 0.3 nM; Ratio EC50 [17]: 23; EC50 [10]: 620 nM; Ratio [11]: 310; selectivity ratio [12]: > 5000

Which “Ratio EC50” value [1] does the source give for `Cc1c(C(C)c2c(F)cccc2Cl)nc(SC2CCCC2)[nH]c1=O` (racemic) here?
Its value is 96667.

And the “Ratio EC50” value [3]?
The value was 7667.

And the “Ratio EC50” value [5]?
Its value is 3100.

And the ID50 [13]?
Its ID50 is 120 nM.

What about the ID50 [14] of the same molecule?
The ID50 was 11 nM.

What about the CC50 [6] of the same molecule?
The CC50 was greater than 15000 nM.

What about the ID50 [16] of the same molecule?
Its ID50 is 1300 nM.

And the EC50 [7]?
Its EC50 is 93 nM.

And the EC50 [8]?
The EC50 was 2900 nM.

What about the EC50 [9] of the same molecule?
The EC50 was 0.03 nM.

What about the Ratio EC50 [17] of the same molecule?
Its Ratio EC50 is 230.

And the EC50 [10]?
The EC50 was 230 nM.

What about the selectivity ratio [12] of the same molecule?
Its selectivity ratio is greater than 500000.
